Assay results published in publication PMC7686626 (The Journal of International Medical Research, 2020).

Legend:
[1] = Short-term stability of stock solutions at room temperature; assay type: physicochemical; details: stock solution in methanol, room temperature for 6 hours
Summary of the method: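 Stock solutions (2.0 mg·mL−1 in methanol) of each analyte and the taxol internal standard were held 6 hours at room temperature and then assayed by the validated HPLC–MS/MS method. A deviation within ±15% was taken as stable.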

[2] = Pharmacokinetics study in rats after oral administration of HQCF extract; assay type: in vivo, rat; details: for AUC(0-inf) / AUC(0-t) / Cmax / Tmax / half-life: male, Sprague-Dawley, rat, plasma, po, 1526.5 mg/kg; for shape of the plasma concentration–time curve: rats, after HQCF extract administration
Summary of the method: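 Male Sprague–Dawley rats (200 ± 20 g), acclimatised 7 days, fasted 12 h; n = 6 given extract water solution (0.2 g·mL−1) by gavage. Blood (~250 µL) from ophthalmic vein at 0–24 h; plasma spun at 16,060 × g, 10 min, 4°C. Plasma protein-precipitated with taxol internal standard; C18 gradient HPLC–ESI-MS/MS in SRM mode. Non-compartmental analysis; mean ± SD.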

[3] = Stability of QC samples of the analytes in rat plasma; assay type: in vitro ADME; details: storage conditions of Table 5
Summary of the method: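 Rat plasma QC samples at low, middle and high levels (n = 6 each) were held 4 h at room temperature, 24 h at 4°C, three freeze/thaw cycles (−80°C to room temperature) or 45 days at −80°C. Samples were protein-precipitated with taxol internal standard and run by HPLC–MS/MS SRM. A deviation within ±15% was taken as stable.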

C[C@@]12C[C@@]3(O)O[C@@H](O1)[C@]1(COC(=O)c4ccccc4)[C@H]3C[C@@]12O[C@@H]1O[C@H](CO)[C@@H](O)[C@H](O)[C@H]1O [PA, paeoniflorin]
Stock solution stability, accuracy [1]: 105.4%
AUC(0-inf) [2]: 0.762 ± 0.281 µg·h/mL
AUC(0-t) [2]: 0.41 ± 0.0923 µg·h/mL
Cmax [2]: 0.117 ± 0.0315 µg/mL
Tmax [2]: 1.2 ± 0.6 h
half-life [2]: 6.94 ± 2.8 h
shape of the plasma concentration–time curve [2]: double-peak absorption phases
Degradation in rat plasma under different experimental conditions [3]: no significant degradation

CC(=O)O[C@H]1C(=O)[C@@]2(C)[C@H]([C@H](OC(=O)c3ccccc3)[C@]3(O)C[C@H](OC(=O)[C@H](O)[C@@H](NC(=O)c4ccccc4)c4ccccc4)C(C)=C1C3(C)C)[C@]1(OC(C)=O)CO[C@@H]1C[C@@H]2O [IS, Taxol, reference compound]
Stock solution stability, accuracy [1]: 102.4%

COc1ccc(-c2coc3cc(O)ccc3c2=O)cc1O [CA, calycosin]
Stock solution stability, accuracy [1]: 90.2%
AUC(0-inf) [2]: 1.83 ± 0.416 µg·h/mL
AUC(0-t) [2]: 1.68 ± 0.342 µg·h/mL
Cmax [2]: 0.247 ± 0.0323 µg/mL
Tmax [2]: 1.5 ± 0.4 h
half-life [2]: 6.28 ± 2.5 h
shape of the plasma concentration–time curve [2]: double-peak absorption phases
Degradation in rat plasma under different experimental conditions [3]: no significant degradation
